Data published in ChEMBL document CHEMBL3112482, “Nonclassical antifolates, part 5. Benzodiazepine analogs as a new class of DHFR inhibitors: synthesis, antitumor testing and molecular modeling study” (Eur J Med Chem, 2014).

Tests used:
CCRF-CEM = assay: Growth inhibition of human CCRF-CEM cells at 10 uM after 48 hrs; assay type: functional; settings: read-out: GI
Summary of the method: (§1)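 Single-dose primary screen in the NCI 60 human tumour cell line panel, run at the NCI facility. The panel covers nine subpanels: leukaemia, non-small cell lung, colon, CNS, melanoma, ovarian, renal, prostate and breast. Read-out was percent growth of treated cells, shown as a mean graph and reported as percent growth inhibition.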

NCI-H322M = assay: Growth inhibition of human NCI-H322M cells at 10 uM after 48 hrs; assay type: functional; settings: read-out: GI; summary of the method: as §1
OVCAR-8 = assay: Growth inhibition of human OVCAR8 cells at 10 uM after 48 hrs; assay type: functional; settings: OVCAR-8, 48 h, read-out: GI; summary of the method: as §1
IGROV-1 = assay: Growth inhibition of human IGROV1 cells at 10 uM after 48 hrs; assay type: functional; settings: IGROV-1, 48 h, read-out: GI; summary of the method: as §1
[1] = Growth inhibition of human OVCAR4 cells at 10 uM after 48 hrs; assay type: functional; settings: OVCAR-4, 48 h, read-out: GI; summary of the method: as §1
MCF7 = assay: Growth inhibition of human MCF7 cells at 10 uM after 48 hrs; assay type: functional; settings: MCF7, 48 h, read-out: GI; summary of the method: as §1
MOLT-4 = assay: Growth inhibition of human MOLT4 cells at 10 uM after 48 hrs; assay type: functional; settings: MOLT-4, 48 h, read-out: GI; summary of the method: as §1
OVCAR-3 = assay: Growth inhibition of human OVCAR3 cells at 10 uM after 48 hrs; assay type: functional; settings: OVCAR-3, 48 h, read-out: GI; summary of the method: as §1
[2] = Growth inhibition of human RXF393 cells at 10 uM after 48 hrs; assay type: functional; settings: RXF 393, 48 h, read-out: GI; summary of the method: as §1
HL-60(TB) = assay: Growth inhibition of human HL-60(TB) cells at 10 uM after 48 hrs; assay type: functional; settings: HL-60, 48 h, read-out: GI
Summary of the method: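 NCI 60-cell-line human tumour panel covering nine subpanels (leukaemia, non-small cell lung, colon, CNS, melanoma, ovarian, renal, prostate, breast), run at the NCI facility. Primary screen tested a single dose of each compound. Read-out was percent growth of treated cells versus untreated cells, reported from the mean graph as percentage growth inhibition.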

KM12 = assay: Growth inhibition of human KM12 cells at 10 uM after 48 hrs; assay type: functional; settings: KM12, 48 h, read-out: GI; summary of the method: as §1
[3] = Growth inhibition of human NCI-ADR-RES cells at 10 uM after 48 hrs; assay type: functional; settings: read-out: GI; summary of the method: as §1
SK-OV-3 = assay: Growth inhibition of human SKOV3 cells at 10 uM after 48 hrs; assay type: functional; settings: SK-OV-3, 48 h, read-out: GI
Summary of the method: (§2)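 NCI 60-cell-line disease-oriented human tumor panel, single-dose primary screen at 10 µM. Data given as mean-graph percent growth of treated cells, reported as percent growth inhibition (GI %).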

MDA-MB-231 = assay: Growth inhibition of human MDA-MB-231 cells at 10 uM after 48 hrs; assay type: functional; settings: MDA-MB-231, 48 h, read-out: GI; summary of the method: as §1
[4] = Growth inhibition of human SF539 cells at 10 uM after 48 hrs; assay type: functional; settings: SF-539, 48 h, read-out: GI; summary of the method: as §2
SNB-75 = assay: Growth inhibition of human SNB75 cells at 10 uM after 48 hrs; assay type: functional; settings: SNB-75, 48 h, read-out: GI; summary of the method: as §2
SN12C = assay: Growth inhibition of human SN12C cells at 10 uM after 48 hrs; assay type: functional; settings: read-out: GI; summary of the method: as §2
[5] = Cytotoxicity against human prostate cancer cells at 10 uM after 48 hrs; assay type: functional; settings: Cancer cell lines
SW-620 = assay: Growth inhibition of human SW620 cells at 10 uM after 48 hrs; assay type: functional; settings: SW-620, 48 h, read-out: GI; summary of the method: as §2
TK-10 = assay: Growth inhibition of human TK10 cells at 10 uM after 48 hrs; assay type: functional; settings: TK-10, 48 h, read-out: GI; summary of the method: as §2
SNB-19 = assay: Growth inhibition of human SNB19 cells at 10 uM after 48 hrs; assay type: functional; settings: SNB-19, 48 h, read-out: GI; summary of the method: as §2
SK-MEL-2 = assay: Growth inhibition of human SK-MEL-2 cells at 10 uM after 48 hrs; assay type: functional; settings: SK-MEL-2, 48 h, read-out: GI; summary of the method: as §2
HT-29 = assay: Growth inhibition of human HT-29 cells at 10 uM after 48 hrs; assay type: functional; settings: HT-29, 48 h, read-out: GI; summary of the method: as §1
[6] = Growth inhibition of human UO31 cells at 10 uM after 48 hrs; assay type: functional; settings: UO-31, 48 h, read-out: GI; summary of the method: as §2
[7] = Growth inhibition of human Hs 578T cells at 10 uM after 48 hrs; assay type: functional; settings: read-out: GI; summary of the method: as §1
T47D = assay: Growth inhibition of human T47D cells at 10 uM after 48 hrs; assay type: functional; settings: read-out: GI; summary of the method: as §2
SF-268 = assay: Growth inhibition of human SF268 cells at 10 uM after 48 hrs; assay type: functional; settings: SF-268, 48 h, read-out: GI; summary of the method: as §2
[8] = Growth inhibition of human HCC2998 cells at 10 uM after 48 hrs; assay type: functional; settings: HCC 2998, 48 h, read-out: GI; summary of the method: as §1
[9] = Growth inhibition of human EKVX cells at 10 uM after 48 hrs; assay type: functional; settings: read-out: GI; summary of the method: as §1
NCI-H23 = assay: Growth inhibition of human NCI-H23 cells at 10 uM after 48 hrs; assay type: functional; settings: NCI-H23, 48 h, read-out: GI; summary of the method: as §1
786-0 = assay: Growth inhibition of human 786-0 cells at 10 uM after 48 hrs; assay type: functional; settings: 786-0, 48 h, read-out: GI; summary of the method: as §1
PC-3 = assay: Growth inhibition of human PC3 cells at 10 uM after 48 hrs; assay type: functional; settings: PC-3, 48 h, read-out: GI; summary of the method: as §1
DU-145 = assay: Growth inhibition of human DU145 cells at 10 uM after 48 hrs; assay type: functional; settings: DU-145, 48 h, read-out: GI; summary of the method: as §1
CAKI-1 = assay: Growth inhibition of human CAKI-1 cells at 10 uM after 48 hrs; assay type: functional; settings: CAKI-1, 48 h, read-out: GI; summary of the method: as §1
[10] = Growth inhibition of human OVCAR5 cells at 10 uM after 48 hrs; assay type: functional; settings: OVCAR-5, 48 h, read-out: GI; summary of the method: as §1
NCI-H226 = assay: Growth inhibition of human NCI-H226 cells at 10 uM after 48 hrs; assay type: functional; settings: NCI-H226, 48 h, read-out: GI; summary of the method: as §1
SK-MEL-28 = assay: Growth inhibition of human SK-MEL-28 cells at 10 uM after 48 hrs; assay type: functional; settings: SK-MEL-28, 48 h, read-out: GI; summary of the method: as §2
K562 = assay: Growth inhibition of human K562 cells at 10 uM after 48 hrs; assay type: functional; settings: K562, 48 h, read-out: GI; summary of the method: as §1
SR = assay: Growth inhibition of human SR cells at 10 uM after 48 hrs; assay type: functional; settings: read-out: GI; summary of the method: as §2
Dihydrofolate reductase = molecular target: T1, Dihydrofolate reductase (Bos taurus, UniProt P00376); assay: Inhibition of bovine liver DHFR measured for every 1 min of 10 mins
T1 sequence (P00376 whole entry): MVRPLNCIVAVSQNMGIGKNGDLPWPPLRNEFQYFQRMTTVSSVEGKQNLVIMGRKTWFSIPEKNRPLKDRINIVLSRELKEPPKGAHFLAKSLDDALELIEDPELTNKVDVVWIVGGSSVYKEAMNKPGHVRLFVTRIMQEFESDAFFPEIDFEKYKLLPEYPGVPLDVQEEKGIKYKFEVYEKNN

SMILES: COc1ccc(/C=C2\CCCc3c2nc(N)nc3-c2ccc(OC)c(OC)c2)cc1OC
- inhibition of growth at 10 µM (CCRF-CEM): 84.7%
- inhibition of growth at 10 µM (NCI-H322M): < 30%
- inhibition of growth at 10 µM (OVCAR-8): 89.4%
- inhibition of growth at 10 µM (IGROV-1): 42.9%
- inhibition of growth at 10 µM [1]: 46.7%
- inhibition of growth at 10 µM (MCF7): 72.4%
- inhibition of growth at 10 µM (MOLT-4): 46.9%
- inhibition of growth at 10 µM (OVCAR-3): 89.2%
- inhibition of growth at 10 µM [2]: 79.1%
- inhibition of growth at 10 µM (HL-60(TB)): 57.7%
- inhibition of growth at 10 µM (KM12): 67.9%
- inhibition of growth at 10 µM [3]: 74.9%
- inhibition of growth at 10 µM (SK-OV-3): 55.9%
- inhibition of growth at 10 µM (MDA-MB-231): < 30%
- inhibition of growth at 10 µM [4]: < 30%
- inhibition of growth at 10 µM (SNB-75): 36.1%
- inhibition of growth at 10 µM (SN12C): 42.6%
- GI50 [5]: 5.1 µM
- LC50 [5]: > 100 µM
- TGI [5]: > 100 µM
- inhibition of growth at 10 µM (SW-620): 59.3%
- inhibition of growth at 10 µM (TK-10): < 30%
- inhibition of growth at 10 µM (SNB-19): < 30%
- inhibition of growth at 10 µM (SK-MEL-2): 43.2%
- inhibition of growth at 10 µM (HT-29): 75.8%
- inhibition of growth at 10 µM [6]: 37.1%
- inhibition of growth at 10 µM [7]: < 30%
- inhibition of growth at 10 µM (T47D): < 30%
- inhibition of growth at 10 µM (SF-268): 36.2%
- inhibition of growth at 10 µM [8]: < 30%
- inhibition of growth at 10 µM [9]: < 30%
- inhibition of growth at 10 µM (NCI-H23): 50.7%
- inhibition of growth at 10 µM (786-0): < 30%
- inhibition of growth at 10 µM (PC-3): 38.5%
- inhibition of growth at 10 µM (DU-145): < 30%
- inhibition of growth at 10 µM (CAKI-1): 44.2%
- inhibition of growth at 10 µM [10]: < 30%
- inhibition of growth at 10 µM (NCI-H226): 65.9%
- inhibition of growth at 10 µM (SK-MEL-28): 34.7%
- inhibition of growth at 10 µM (K562): 44%
- inhibition of growth at 10 µM (SR): 71.9%
- IC50 (Dihydrofolate reductase): 14 µM

SMILES: COc1ccc(/C=C2\CCCC3=C(c4ccc(OC)cc4)Nc4ccccc4N=C32)cc1
- inhibition of growth at 10 µM (CCRF-CEM): < 30%
- inhibition of growth at 10 µM (NCI-H322M): < 30%
- inhibition of growth at 10 µM (OVCAR-8): < 30%
- inhibition of growth at 10 µM (IGROV-1): < 30%
- inhibition of growth at 10 µM [1]: < 30%
- inhibition of growth at 10 µM (MCF7): 44%
- inhibition of growth at 10 µM (MOLT-4): < 30%
- inhibition of growth at 10 µM (OVCAR-3): < 30%
- inhibition of growth at 10 µM [2]: < 30%
- inhibition of growth at 10 µM (HL-60(TB)): < 30%
- inhibition of growth at 10 µM (KM12): 72.5%
- inhibition of growth at 10 µM [3]: < 30%
- inhibition of growth at 10 µM (SK-OV-3): < 30%
- inhibition of growth at 10 µM (MDA-MB-231): < 30%
- inhibition of growth at 10 µM [4]: < 30%
- inhibition of growth at 10 µM (SNB-75): < 30%
- inhibition of growth at 10 µM (SN12C): < 30%
- inhibition of growth at 10 µM (SW-620): < 30%
- inhibition of growth at 10 µM (TK-10): < 30%
- inhibition of growth at 10 µM (SNB-19): < 30%
- inhibition of growth at 10 µM (SK-MEL-2): < 30%
- inhibition of growth at 10 µM (HT-29): < 30%
- inhibition of growth at 10 µM [6]: < 30%
- inhibition of growth at 10 µM [7]: < 30%
- inhibition of growth at 10 µM (T47D): < 30%
- inhibition of growth at 10 µM (SF-268): < 30%
- inhibition of growth at 10 µM [8]: < 30%
- inhibition of growth at 10 µM [9]: < 30%
- inhibition of growth at 10 µM (NCI-H23): < 30%
- inhibition of growth at 10 µM (786-0): < 30%
- inhibition of growth at 10 µM (PC-3): < 30%
- inhibition of growth at 10 µM (DU-145): < 30%
- inhibition of growth at 10 µM (CAKI-1): < 30%
- inhibition of growth at 10 µM [10]: < 30%
- inhibition of growth at 10 µM (NCI-H226): < 30%
- inhibition of growth at 10 µM (SK-MEL-28): < 30%
- inhibition of growth at 10 µM (K562): 49.1%
- inhibition of growth at 10 µM (SR): 46.1%
- IC50 (Dihydrofolate reductase): 0.6 µM
